Results: ChEMBL document CHEMBL4308847, “Discovery, Structure-Activity Relationship, and Biological Characterization of a Novel Series of 6-((1 H-Pyrazolo[4,3- b]pyridin-3-yl)amino)-benzo[ d]isothiazole-3-carboxamides as Positive Allosteric Modulators of the Metabotropic Glutamate Receptor 4 (mGlu4)” (J Med Chem, 2018)
The source made the active and inactive calls. The rule behind the calls is not given here.

Columns and labels:
[1] = biological target: T1, Cytochrome P450 1A2 (Homo sapiens, UniProt P05177); assay: Inhibition of CYP1A2 in human liver microsomes using phenacetin as substrate preincubated for 15 mins followed by substrate addition and measured after 8 mins by LC-MS/MS analysis; assay type: ADME
T1 sequence (P05177 whole entry): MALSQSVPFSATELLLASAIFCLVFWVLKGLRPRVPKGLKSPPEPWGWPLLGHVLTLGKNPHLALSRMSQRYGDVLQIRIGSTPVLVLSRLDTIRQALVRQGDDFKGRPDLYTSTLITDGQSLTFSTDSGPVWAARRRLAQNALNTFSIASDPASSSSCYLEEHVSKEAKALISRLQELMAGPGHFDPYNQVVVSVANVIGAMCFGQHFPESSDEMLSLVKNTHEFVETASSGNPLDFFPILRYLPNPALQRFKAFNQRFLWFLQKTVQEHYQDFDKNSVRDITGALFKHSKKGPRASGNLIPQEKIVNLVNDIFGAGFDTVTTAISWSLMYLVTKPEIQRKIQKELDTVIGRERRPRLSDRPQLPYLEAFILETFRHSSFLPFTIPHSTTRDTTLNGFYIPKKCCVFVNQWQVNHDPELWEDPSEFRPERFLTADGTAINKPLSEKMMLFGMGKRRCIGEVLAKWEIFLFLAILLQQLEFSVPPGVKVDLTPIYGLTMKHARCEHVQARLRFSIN
Procedure, shortened: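 IC50 for CYP1A2 inhibition determined in human liver microsomes using specific probe substrate-metabolite pairs.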

[2] = biological target: Metabotropic glutamate receptor 4 (Homo sapiens, UniProt Q14833); assay: Positive allosteric modulation of human mGlu4 receptor expressed in CHO cells co-expressing Gqi5 assessed as increase in glutamate-induced calcium mobilization preincubated for 142 secs followed by EC20 glutamate addition and subsequent EC80 glutamate addition after 147 secs by Fluo-4-AM dye based fluorescence assay; assay type: functional, cell-based
Procedure, shortened: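 CHO cells expressing human mGlu4 and Gqi5, plated at 30,000 cells/well and grown overnight at 37 °C, 5% CO2. Cells were loaded with 1 μM Fluo-4 AM for 45 min at 37 °C in HBSS/20 mM HEPES/2.5 mM probenecid. Compounds were run as 10-point, 1:3 dilution series. After 142 s, EC20 glutamate was added; 147 s later, EC80 glutamate. Fluorescence was normalized to the maximal glutamate response. EC50 and %Glu Max were fitted by four-parameter logistic, with maximum normalized to PHCCC.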

[3] = biological target: Metabotropic glutamate receptor 1 (Homo sapiens) (UniProt Q13255); assay: Allosteric modulation of human mGlu1 receptor assessed as change in glutamate-induced calcium mobilization at 10 uM preincubated for 2.5 mins followed by glutamate addition by Fluo-4-AM dye based fluorescence assay; assay type: functional
Procedure, shortened: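 Human mGlu1 and rat mGlu5 tested by calcium mobilization with a double addition. 10 μM compound was added, then 2.5 min later a full glutamate concentration range. A left shift of more than 2-fold was scored as potentiation. A right shift of more than 2-fold, or a depression of the maximum response by at least 75%, was scored as antagonism.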

[4] = Drug uptake in cerebrospinal fluid of Sprague-Dawley rat model of haloperidol-induced catalepsy at 10 mg/kg, po; assay type: ADME, organism-based; conditions: in vivo, read-out: Drug uptake
Procedure, shortened: (§1)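 Male Sprague-Dawley rats given haloperidol 0.75 mg/kg i.p., then returned to cages for 60 min. Compound 10 mg/kg was dosed orally 30 min before catalepsy testing. Plasma, brain and CSF were then assayed, and free levels reported.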

[5] = Fraction unbound in rat plasma after 4 hrs by equilibrium dialysis method; assay type: ADME, cell-free
[6] = biological target: Metabotropic glutamate receptor 3 (Rattus norvegicus) (UniProt P31422); assay: Allosteric modulation of rat mGlu3 receptor expressed in HEK cells co-expressing GIRK1/2 assessed as change in glutamate-induced thallium flux preincubated for 2.5 mins followed by glutamate addition by FluoZin-2-AM dye based fluorescence assay; assay type: cell-based
Procedure, shortened: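 HEK cells expressing GIRK1/2 plus rat mGlu2, mGlu3, mGlu7 or mGlu8, plated at 15,000 cells/well. Thallium flux was read with a double addition: 10 μM compound, then 2.5 min later a full agonist concentration-response. The agonist was glutamate, or L-AP4 for mGlu7. A left shift of more than 2-fold counted as potentiation. A right shift of more than 2-fold, or a ≥75% drop in maximum response, counted as antagonism.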

[7] = biological target: Cytochrome P450 2D6 (Homo sapiens, UniProt P10635); assay: Inhibition of CYP2D6 in human liver microsomes using dextromethorphan as substrate preincubated for 15 mins followed by substrate addition and measured after 8 mins by LC-MS/MS analysis; assay type: ADME
[8] = tested on: P-gp; assay: Permeability from apical to basolateral side in MDCK cells harboring P-gp; assay type: ADME, cell-based, Canis lupus familiaris; conditions: dog, MDCK-MDR1; read-out: permeability
[9] = Drug uptake in rat brain administered as iv cassette dose; assay type: ADME, organism-based; conditions: in vivo
Procedure, shortened: (§2)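 Cassette dosing in male Sprague-Dawley rats (~300 g, n = 1 per experiment), with carotid artery and jugular vein catheters. Animals acclimated about one week with food and water ad libitum. Plasma (ng/mL) and brain (ng/g) levels were measured and Kp calculated.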

[10] = Brain to plasma partition coefficient, Kp of the compound in rat administered as iv cassette dose; assay type: ADME, organism-based; conditions: brain and plasma, read-out: Kp; procedure, shortened: as §2
[11] = Drug uptake in brain of Sprague-Dawley rat model of haloperidol-induced catalepsy at 10 mg/kg, po; assay type: ADME, organism-based; conditions: in vivo, read-out: Drug uptake; procedure, shortened: as §1
[12] = biological target: Metabotropic glutamate receptor 4 (Rattus norvegicus) (UniProt P31423); assay: Positive allosteric modulation of rat mGlu4 receptor expressed in HEK cells co-expressing GIRK1/2 assessed as increase in glutamate-induced thallium flux preincubated for 140 secs followed by glutamate addition and measured after 2.5 mins by FluoZin-2-AM dye based fluorescence assay relative to control; assay type: cell-based
Procedure, shortened: (§3)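 HEK cells co-expressing rat mGlu4 and GIRK1/2 were loaded for 1 h at room temperature with FluoZin-2 AM (330 nM final) in HBSS/20 mM HEPES pH 7.4. Compound was incubated 140 s, then thallium buffer with or without agonist was added. Reading continued for 2.5 min at room temperature. Potency was fitted by four-parameter logistic.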

[13] = biological target: Metabotropic glutamate receptor 4 (Rattus norvegicus, UniProt P31423); assay: Positive allosteric modulation of rat mGlu4 receptor expressed in HEK cells co-expressing GIRK1/2 assessed as increase in glutamate-induced thallium flux preincubated for 140 secs followed by glutamate addition and measured after 2.5 mins by FluoZin-2-AM dye based fluorescence assay; assay type: cell-based; procedure, shortened: as §3
Chain of Metabotropic glutamate receptor 4 (Rattus norvegicus, UniProt P31423) (P31423 whole entry): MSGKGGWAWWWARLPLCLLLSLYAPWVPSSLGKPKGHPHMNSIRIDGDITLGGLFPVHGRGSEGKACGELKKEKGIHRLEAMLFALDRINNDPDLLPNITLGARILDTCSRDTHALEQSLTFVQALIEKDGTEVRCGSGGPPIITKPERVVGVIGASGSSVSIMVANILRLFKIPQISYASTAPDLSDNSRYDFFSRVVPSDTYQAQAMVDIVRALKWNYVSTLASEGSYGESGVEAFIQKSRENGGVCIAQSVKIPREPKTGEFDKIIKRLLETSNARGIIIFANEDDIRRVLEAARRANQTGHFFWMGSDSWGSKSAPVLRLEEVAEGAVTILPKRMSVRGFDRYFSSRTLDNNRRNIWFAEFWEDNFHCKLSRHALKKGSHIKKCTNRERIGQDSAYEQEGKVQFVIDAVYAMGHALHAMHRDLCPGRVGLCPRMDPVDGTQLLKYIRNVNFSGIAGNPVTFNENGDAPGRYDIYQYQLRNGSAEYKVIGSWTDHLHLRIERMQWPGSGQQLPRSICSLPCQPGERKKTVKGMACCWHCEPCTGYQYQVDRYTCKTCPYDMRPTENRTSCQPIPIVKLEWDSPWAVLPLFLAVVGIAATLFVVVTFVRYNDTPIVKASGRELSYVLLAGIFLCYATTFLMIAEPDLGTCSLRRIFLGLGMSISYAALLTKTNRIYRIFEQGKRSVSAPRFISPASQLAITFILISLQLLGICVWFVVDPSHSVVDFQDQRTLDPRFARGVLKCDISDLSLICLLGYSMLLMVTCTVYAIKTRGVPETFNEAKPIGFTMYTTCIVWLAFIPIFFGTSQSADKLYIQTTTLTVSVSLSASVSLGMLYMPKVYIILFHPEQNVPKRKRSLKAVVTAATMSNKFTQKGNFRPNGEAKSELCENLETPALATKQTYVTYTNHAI

Chain of Metabotropic glutamate receptor 3 (Rattus norvegicus) (P31422 23-879 limits assumed): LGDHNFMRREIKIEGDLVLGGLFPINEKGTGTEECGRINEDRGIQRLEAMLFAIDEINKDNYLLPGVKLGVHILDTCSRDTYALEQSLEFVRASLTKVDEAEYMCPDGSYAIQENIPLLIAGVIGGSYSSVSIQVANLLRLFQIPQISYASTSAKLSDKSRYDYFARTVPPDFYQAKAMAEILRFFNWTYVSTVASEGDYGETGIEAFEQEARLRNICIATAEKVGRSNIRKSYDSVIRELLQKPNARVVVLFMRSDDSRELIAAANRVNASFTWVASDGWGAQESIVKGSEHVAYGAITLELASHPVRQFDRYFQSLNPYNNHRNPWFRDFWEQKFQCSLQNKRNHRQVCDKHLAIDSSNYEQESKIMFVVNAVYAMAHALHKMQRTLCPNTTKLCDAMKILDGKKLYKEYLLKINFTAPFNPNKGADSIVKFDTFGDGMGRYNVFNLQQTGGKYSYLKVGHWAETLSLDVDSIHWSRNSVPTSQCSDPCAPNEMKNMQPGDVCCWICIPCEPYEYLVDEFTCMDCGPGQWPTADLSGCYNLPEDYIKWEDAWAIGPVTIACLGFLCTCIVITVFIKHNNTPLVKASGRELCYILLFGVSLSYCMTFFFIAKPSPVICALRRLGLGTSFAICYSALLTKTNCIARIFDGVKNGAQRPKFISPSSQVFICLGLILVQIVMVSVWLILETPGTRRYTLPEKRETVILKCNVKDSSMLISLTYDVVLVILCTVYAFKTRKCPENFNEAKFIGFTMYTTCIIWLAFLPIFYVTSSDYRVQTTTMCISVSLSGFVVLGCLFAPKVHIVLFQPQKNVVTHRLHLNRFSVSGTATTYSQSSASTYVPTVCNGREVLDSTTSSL
Chain of Metabotropic glutamate receptor 4 (Rattus norvegicus) (P31423 whole entry): as the sequence (P31423 whole entry) above
Chain of Metabotropic glutamate receptor 4 (Homo sapiens, UniProt Q14833) (Q14833 whole entry): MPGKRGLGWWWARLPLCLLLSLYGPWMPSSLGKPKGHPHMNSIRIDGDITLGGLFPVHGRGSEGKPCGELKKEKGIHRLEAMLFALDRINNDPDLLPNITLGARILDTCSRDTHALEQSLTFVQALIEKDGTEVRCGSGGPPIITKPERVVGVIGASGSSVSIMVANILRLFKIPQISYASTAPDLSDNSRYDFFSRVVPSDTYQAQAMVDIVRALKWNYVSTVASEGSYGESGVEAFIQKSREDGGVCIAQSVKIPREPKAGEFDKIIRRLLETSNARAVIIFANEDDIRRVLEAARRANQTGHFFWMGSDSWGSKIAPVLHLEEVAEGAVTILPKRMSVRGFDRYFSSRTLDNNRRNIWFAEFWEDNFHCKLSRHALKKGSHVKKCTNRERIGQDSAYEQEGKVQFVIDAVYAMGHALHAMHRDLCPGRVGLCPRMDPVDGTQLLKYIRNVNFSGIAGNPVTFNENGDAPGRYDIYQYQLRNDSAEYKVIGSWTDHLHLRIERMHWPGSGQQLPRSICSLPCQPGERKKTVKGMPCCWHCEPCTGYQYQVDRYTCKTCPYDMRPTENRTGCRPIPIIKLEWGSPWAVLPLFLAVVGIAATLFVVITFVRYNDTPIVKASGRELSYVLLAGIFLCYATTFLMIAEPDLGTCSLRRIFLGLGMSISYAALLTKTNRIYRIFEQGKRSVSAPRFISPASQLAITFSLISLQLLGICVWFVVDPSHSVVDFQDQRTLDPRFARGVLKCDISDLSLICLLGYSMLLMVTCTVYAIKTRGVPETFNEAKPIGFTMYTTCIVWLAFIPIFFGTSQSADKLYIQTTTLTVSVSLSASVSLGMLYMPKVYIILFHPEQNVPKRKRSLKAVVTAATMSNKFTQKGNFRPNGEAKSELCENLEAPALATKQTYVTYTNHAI
Chain of Cytochrome P450 2D6 (P10635 whole entry): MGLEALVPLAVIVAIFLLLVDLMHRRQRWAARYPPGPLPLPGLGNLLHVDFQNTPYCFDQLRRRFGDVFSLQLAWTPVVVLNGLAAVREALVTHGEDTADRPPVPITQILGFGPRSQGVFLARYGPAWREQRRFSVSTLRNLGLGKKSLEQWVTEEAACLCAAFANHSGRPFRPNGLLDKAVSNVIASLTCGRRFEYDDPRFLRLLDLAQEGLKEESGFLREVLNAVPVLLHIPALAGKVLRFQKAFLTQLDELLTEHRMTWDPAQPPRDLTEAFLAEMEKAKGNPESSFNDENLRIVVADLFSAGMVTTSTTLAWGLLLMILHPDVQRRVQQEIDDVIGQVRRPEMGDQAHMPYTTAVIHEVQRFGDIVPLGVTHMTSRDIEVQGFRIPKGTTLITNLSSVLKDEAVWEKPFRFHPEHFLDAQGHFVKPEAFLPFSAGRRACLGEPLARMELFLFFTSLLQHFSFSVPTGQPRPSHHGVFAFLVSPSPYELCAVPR
Chain of Metabotropic glutamate receptor 1 (Homo sapiens) (Q13255 19-1194 limits assumed): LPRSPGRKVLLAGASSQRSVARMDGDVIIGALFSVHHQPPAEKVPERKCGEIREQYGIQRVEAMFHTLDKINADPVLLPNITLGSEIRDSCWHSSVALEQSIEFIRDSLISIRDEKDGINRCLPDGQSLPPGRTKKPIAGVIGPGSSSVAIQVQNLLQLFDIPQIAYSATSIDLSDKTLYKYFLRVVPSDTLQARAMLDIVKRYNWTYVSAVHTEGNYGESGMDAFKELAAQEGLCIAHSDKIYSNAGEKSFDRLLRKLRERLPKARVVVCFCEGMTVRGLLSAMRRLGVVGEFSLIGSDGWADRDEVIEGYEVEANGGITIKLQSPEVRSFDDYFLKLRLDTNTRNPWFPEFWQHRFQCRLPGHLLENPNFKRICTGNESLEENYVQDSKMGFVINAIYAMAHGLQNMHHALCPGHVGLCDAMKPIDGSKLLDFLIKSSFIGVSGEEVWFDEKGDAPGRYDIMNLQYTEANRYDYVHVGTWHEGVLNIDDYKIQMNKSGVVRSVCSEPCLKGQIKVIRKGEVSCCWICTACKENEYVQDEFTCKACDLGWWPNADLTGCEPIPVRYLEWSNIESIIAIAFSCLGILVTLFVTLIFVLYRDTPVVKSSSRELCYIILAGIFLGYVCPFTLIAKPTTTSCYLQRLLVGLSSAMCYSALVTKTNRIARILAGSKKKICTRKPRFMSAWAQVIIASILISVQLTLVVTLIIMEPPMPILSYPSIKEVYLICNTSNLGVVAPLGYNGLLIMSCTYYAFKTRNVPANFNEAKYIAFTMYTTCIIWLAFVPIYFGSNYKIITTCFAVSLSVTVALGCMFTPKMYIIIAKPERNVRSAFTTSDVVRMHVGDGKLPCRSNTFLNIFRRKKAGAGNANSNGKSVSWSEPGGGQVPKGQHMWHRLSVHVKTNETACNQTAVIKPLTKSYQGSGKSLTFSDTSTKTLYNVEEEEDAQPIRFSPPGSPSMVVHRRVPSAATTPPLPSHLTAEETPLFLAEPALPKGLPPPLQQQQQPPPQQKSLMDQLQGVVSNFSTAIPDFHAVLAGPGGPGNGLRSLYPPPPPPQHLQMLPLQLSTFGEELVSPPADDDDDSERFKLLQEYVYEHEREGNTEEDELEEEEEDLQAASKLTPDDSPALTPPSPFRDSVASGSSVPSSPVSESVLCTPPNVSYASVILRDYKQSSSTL

IC50 [1]: > 30000 nM | EC50 [2]: 50.1 nM | Activity [3]: inactive | fraction unbound at 4 h [5]: 0.005 | Activity [6]: inactive | IC50 [7]: > 30000 nM | Papp A→B [8]: 2.9 ×10⁻⁶ cm/s | Drug uptake [9]: 107 ng/g | Kp [10]: 0.4 | %max [12]: 76.8% | EC50 [13]: 82.7 nM
SMILES: O=C(NC1CC(F)(F)C1)c1nsc2cc(Nc3n[nH]c4cccnc34)ccc12
concentration [4]: 46 nM | concentration [11]: 252 nM
